Test results taken from ChEMBL document CHEMBL1141557, “An expeditious one-pot synthesis of 1,6-dideoxy-N-alkylated nojirimycin derivatives and their inhibitory effects on the secretion of IFN-gamma and IL-4” (Bioorg Med Chem, 2008).
Activity calls are given as the source filed them. The calls are words filed in the database; no cut-off is given here.

Experiments:
[1] = biological target: T1, Beta-mannosidase (Homo sapiens) (UniProt O00462); assay: Inhibition of beta-mannosidase
T1 sequence (whole entry): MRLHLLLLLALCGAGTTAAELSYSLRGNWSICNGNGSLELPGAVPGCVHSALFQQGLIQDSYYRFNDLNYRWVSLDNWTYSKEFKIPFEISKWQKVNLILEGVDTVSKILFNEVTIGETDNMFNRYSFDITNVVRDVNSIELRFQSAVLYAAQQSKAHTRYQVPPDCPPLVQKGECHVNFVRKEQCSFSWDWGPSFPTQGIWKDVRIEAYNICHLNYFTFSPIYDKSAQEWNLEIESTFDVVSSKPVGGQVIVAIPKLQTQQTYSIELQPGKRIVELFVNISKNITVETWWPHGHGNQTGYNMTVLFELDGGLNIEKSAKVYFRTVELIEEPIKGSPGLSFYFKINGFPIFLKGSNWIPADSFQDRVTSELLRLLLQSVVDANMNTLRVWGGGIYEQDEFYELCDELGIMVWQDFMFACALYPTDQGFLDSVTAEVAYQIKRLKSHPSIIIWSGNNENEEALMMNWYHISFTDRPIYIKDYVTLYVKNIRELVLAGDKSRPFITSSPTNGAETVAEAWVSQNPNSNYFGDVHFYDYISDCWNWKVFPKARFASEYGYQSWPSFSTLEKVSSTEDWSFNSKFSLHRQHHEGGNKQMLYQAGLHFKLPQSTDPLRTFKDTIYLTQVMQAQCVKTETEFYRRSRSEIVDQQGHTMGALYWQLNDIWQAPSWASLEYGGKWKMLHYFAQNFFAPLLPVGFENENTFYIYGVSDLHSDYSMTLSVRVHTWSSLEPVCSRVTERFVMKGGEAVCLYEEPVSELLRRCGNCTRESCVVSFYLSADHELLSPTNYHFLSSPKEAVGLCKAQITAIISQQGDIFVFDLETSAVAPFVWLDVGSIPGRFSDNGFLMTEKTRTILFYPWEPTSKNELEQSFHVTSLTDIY
How it was run: (§1)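 Enzyme added to substrate (0.4–5 mM) in 25 mM phosphate and nitrate buffer, with or without iminosugar at various concentrations. Substrates were p-nitrophenyl glycosides; β-galactosidase used o-nitrophenyl β-galactoside.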

Splenocyte [2] = assay: Inhibition of IFN-gamma secretion in BALB/c mouse splenocytes at 60 uM after 72 hrs by ELISA; assay type: functional
How it was run: (§2)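 Splenocytes from BALB/c mouse spleens, red cells lysed with Tris–NH4Cl pH 7.2, in RPMI-1640 with 10% newborn calf serum; 5 × 10^5 cells per well. Cells pretreated 4 h with 10 µg/mL concanavalin A (type IV), then given compound and held 72 h at 37 °C, 5% CO2. IFN-γ or IL-4 in the supernatant measured by mouse cytokine ELISA, quantified from a standard curve (15.63–500 pg/mL).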

Splenocyte [3] = assay: Inhibition of IL4-secretion in BALB/c mouse splenocytes at 60 uM after 72 hrs by ELISA; assay type: functional; how it was run: as §2
[4] = Inhibition of beta galactosidase; how it was run: as §1
[5] = Inhibition of alpha galactosidase; how it was run: as §1
[6] = Inhibition of beta glucosidase; how it was run: as §1
[7] = Inhibition of alpha mannosidase; how it was run: as §1
[8] = Inhibition of concanavalin A-induced BALB/c mouse splenocyte proliferation at 30 uM by MTT assay; assay type: functional
How it was run: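 Mouse splenocytes stimulated with concanavalin A; proliferation read by MTT assay as the mitochondrial dehydrogenase activity of surviving cells, with compound at 30 µM.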

[9] = Inhibition of alpha glucosidase; how it was run: as §1
[10] = Inhibition of alpha-L-fucosidase; how it was run: as §1

Activity [1]	Activity [4]	Activity [5]	Activity [6]	Activity [7]	Activity [9]	IC50 [6] [µM]	Activity [10]	IC50 [9] [µM]	IC50 [10] [µM]	IC50 [5] [µM]	IC50 [7] [µM]	SMILES	inhibition at 60 µM (Splenocyte [2]) [%]	inhibition at 60 µM (Splenocyte [3]) [%]	inhibition at 30 µM [8] [%]
inactive	inactive	inactive	inactive	inactive	inactive							COCCN1C[C@H](O)[C@@H](O)[C@H](O)[C@H]1C	16	58.8	
inactive						540		77	3000	234	2000	CCCCN1C[C@H](O)[C@@H](O)[C@H](O)[C@H]1C	55.5	44	
inactive	inactive	inactive	inactive	inactive			inactive					C[C@@H]1[C@@H](O)[C@H](O)[C@@H](O)CN1CCN	41	64	
inactive	inactive	inactive			inactive		inactive					CCCCCCCCCCN1C[C@H](O)[C@@H](O)[C@H](O)[C@H]1C	61	90	48.3

Second part, the compound before the results:

SMILES	Activity [1]	Activity [4]	Activity [5]	Activity [6]	Activity [7]	Activity [9]	IC50 [6] [µM]	Activity [10]	IC50 [9] [µM]	IC50 [10] [µM]	IC50 [5] [µM]	IC50 [7] [µM]	inhibition at 60 µM (Splenocyte [2]) [%]	inhibition at 60 µM (Splenocyte [3]) [%]	inhibition at 30 µM [8] [%]
C[C@H]1NC[C@H](O)[C@@H](O)[C@@H]1O	inactive	inactive	inactive	inactive	inactive								9	58	
OC[C@H]1NC[C@H](O)[C@@H](O)[C@@H]1O [DUVOGLUSTAT]															15.6
C[C@@H]1[C@@H](O)[C@H](O)[C@@H](O)CN1CCO	inactive	inactive	inactive		inactive	inactive	34						29	57	
CC(=O)NCCN1C[C@H](O)[C@@H](O)[C@H](O)[C@H]1C	inactive		inactive		inactive		> 2000	inactive					9	59.7	
C[C@@H]1[C@@H](O)[C@H](O)[C@@H](O)CN1C1CCCCC1	inactive	inactive	inactive	inactive	inactive								9.1	57	
